Data reported in ChEMBL document CHEMBL1151683, “Design, synthesis and antitumor evaluation of novel thalidomide dithiocarbamate and dithioate analogs against Ehrlich ascites carcinoma-induced solid tumor in Swiss albino mice” (Bioorg Med Chem, 2008).

Tests used:
[1] = system: Ehrlich; experiment: Cytotoxicity against mouse Ehrlich ascites carcinoma cells assessed as viable cells at 20 uL after 24 hrs by trypan blue exclusion assay; format: functional
How it was run: (§1)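 EAC cells maintained by i.p. passage in female Swiss albino mice. Cells aspirated from peritoneum, washed in HBSS and centrifuged at 1500 rpm for 15 min; 0.2 mL of diluted suspension plated. Compounds from 10 mmol stock in DMSO/H₂O (0.7:0.3) were added in triplicate and incubated 24 h at 37 °C, 5% CO₂. Viability by trypan blue exclusion; cytotoxicity calculated against control EAC cells.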

[2] = system: Ehrlich; experiment: Cytotoxicity against mouse Ehrlich ascites carcinoma cells assessed as viable cells at 30 uL after 24 hrs by trypan blue exclusion assay; format: functional; how it was run: as §1
[3] = system: Ehrlich; experiment: Cytotoxicity against mouse Ehrlich ascites carcinoma cells assessed as cell death at 10 uL after 24 hrs by trypan blue exclusion assay
[4] = system: Ehrlich; experiment: Antitumor activity against mouse Ehrlich ascites carcinoma cells implanted in Swiss albino mouse assessed as tumor mitotic index treated after 7 days post-tumor implantation at 1.25 mM/kg, sc for 5 days by histopathological analysis; format: functional
How it was run: (§2)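 H&E-stained 5 µm paraffin sections of solid tumour. Mitotic cells counted in 10 random fields (at least 1000 tumour cells) at 400×. Apoptotic bodies counted in 10 random fields at the same magnification. MI and AI given as percentage of total intact tumour cells.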

[5] = system: Mus musculus; experiment: Decrease in lipid peroxidation in mouse Ehrlich ascites carcinoma cells implanted in Swiss albino mouse assessed as malondialdehyde per gram of tissue treated after 7 days post-tumor implantation at 1.25 mM/kg, sc for 5 days; format: functional
How it was run: (§3)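 Livers from tumour-bearing mice were excised and rinsed in ice-cold saline, then in cold 0.15 mol/L Tris–HCl pH 7.4. They were blotted dry, weighed and homogenised at 10% w/v. Lipid peroxidation was expressed as nmol MDA/g tissue, catalase as kU/mg tissue and SOD as U/g tissue.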

[6] = system: Mus musculus; experiment: Toxicity in Swiss albino mouse bearing mouse Ehrlich ascites carcinoma cells assessed as hepatocyte necrosis treated after 7 days post-tumor implantation at 1.25 mM/kg, sc for 5 days by histopathological analysis; format: organism-based; details: in vivo, 1250 µM
How it was run: (§4)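 Liver specimens from the treated tumour-bearing mice were paraffin-embedded and cut as 5 µm sections. Sections were H&E-stained and graded for severity of hepatocyte degeneration and necrosis, with 0 meaning no degeneration or necrosis.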

[7] = system: Ehrlich; experiment: Antitumor activity against mouse Ehrlich ascites carcinoma cells implanted in Swiss albino mouse assessed as tumor necrosis treated after 7 days post-tumor implantation at 1.25 mM/kg, sc for 5 days by histopathological analysis relative to control; format: functional
How it was run: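 Necrosis scored on H&E-stained 5 µm paraffin sections of excised solid tumour. Severity and percentage necrosis were graded, and an H score was calculated.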

[8] = system: Mus musculus; experiment: Increase in SOD activity per gram of tissue in mouse Ehrlich ascites carcinoma cells implanted in Swiss albino mouse treated after 7 days post-tumor implantation at 1.25 mM/kg, sc for 5 days; format: functional; how it was run: as §3
[9] = system: Ehrlich; experiment: Induction of apoptosis in mouse Ehrlich ascites carcinoma cells implanted in Swiss albino mouse assessed as increase in Fas-L expression treated after 7 days post-tumor implantation at 1.25 mM/kg, sc for 5 days by immunohistochemical analysis; format: functional
How it was run: (§5)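 Solid tumours from EAC-bearing female Swiss albino mice; formalin-fixed, paraffin-embedded 5 µm sections. Microwave antigen retrieval (20 min, 10 mmol citrate, pH 6.0) after peroxidase block; primary antibody overnight at room temperature, labelled streptavidin–biotin HRP detection, DAB chromogen, Mayer's hematoxylin counterstain. Immunoreactivity scored blind by light microscopy as intensity, % positive cells and H score.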

[10] = system: Ehrlich; experiment: Antitumor activity against mouse Ehrlich ascites carcinoma cells implanted in Swiss albino mouse assessed as tumor apoptotic index treated after 7 days post-tumor implantation at 1.25 mM/kg, sc for 5 days by histopathological analysis; format: functional; how it was run: as §2
[11] = system: Ehrlich; experiment: Antitumor activity against mouse Ehrlich ascites carcinoma cells implanted in Swiss albino mouse treated after 7 days post-tumor implantation at 1.25 mM/kg, sc for 5 days relative to control; format: functional
How it was run: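 Female Swiss albino mice (n = 8 per group) received 0.2 mL EAC cells (2 × 10⁶ cells/mL) s.c. between the thighs of the lower limb. From day 7, compounds were given at 1.25 mM/kg s.c. daily for 5 consecutive days. […] control group received DMSO/H₂O. Mice were sacrificed and tumour volume change assessed on day 12 post-implantation.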

[12] = system: Mus musculus; experiment: Increase in catalase activity per milligram of tissue in mouse Ehrlich ascites carcinoma cells implanted in Swiss albino mouse treated after 7 days post-tumor implantation at 1.25 mM/kg, sc for 5 days; format: functional; how it was run: as §3
[13] = system: Mus musculus; experiment: Toxicity in Swiss albino mouse bearing mouse Ehrlich ascites carcinoma cells assessed as hepatocyte degeneration treated after 7 days post-tumor implantation at 1.25 mM/kg, sc for 5 days by histopathological analysis; format: organism-based; details: in vivo, 1250 µM; how it was run: as §4
[14] = system: Mus musculus; experiment: Toxicity in Swiss albino mouse bearing mouse Ehrlich ascites carcinoma cells assessed as focal degeneration of hepatocytes treated after 7 days post-tumor implantation at 1.25 mM/kg, sc for 5 days by histopathological analysis; format: organism-based; details: in vivo; how it was run: as §4
[15] = system: Mus musculus; experiment: Toxicity in Swiss albino mouse bearing mouse Ehrlich ascites carcinoma cells assessed as multifocal degeneration of hepatocytes treated after 7 days post-tumor implantation at 1.25 mM/kg, sc for 5 days by histopathological analysis; format: organism-based; details: in vivo, 1250 µM; how it was run: as §4
[16] = system: Ehrlich; experiment: Antiproliferative activity against mouse Ehrlich ascites carcinoma cells implanted in Swiss albino mouse assessed as inhibition of Ki67 protein expression treated after 7 days post-tumor implantation at 1.25 mM/kg, sc for 5 days by immunohistochemical analysis; format: functional; parameters: scale not given: the % may be the effect or the level left; how it was run: as §5
[17] = system: Mus musculus; experiment: Toxicity in Swiss albino mouse bearing mouse Ehrlich ascites carcinoma cells assessed as focal necrosis of hepatocytes treated after 7 days post-tumor implantation at 1.25 mM/kg, sc for 5 days by histopathological analysis; format: organism-based; details: in vivo, 1250 µM; how it was run: as §4
[18] = system: Ehrlich; experiment: Antiangiogenic activity against mouse Ehrlich ascites carcinoma cells implanted in Swiss albino mouse assessed as inhibition of VEGF expression treated after 7 days post-tumor implantation at 1.25 mM/kg, sc for 5 days by immunohistochemical analysis; format: functional; parameters: scale not given: the % may be the effect or the level left; how it was run: as §5

SMILES	Activity [1]	Activity [2]	Activity [3]	Activity [4]	Activity [5]	Activity [6]	Activity [7]	Activity [8]	Activity [9]	Activity [10]	inhibition (INH) [11]	Activity [12]	Activity [13]	Activity [14]	Activity [15]	Activity [16]	Activity [17]	Activity [18]
O=C1CCC(N2C(=O)c3ccccc3C2=O)C(=O)N1CSC(=S)NCc1ccccc1 (stereo not drawn)	59%	61.3%	56.7%	–	–	–	–	–	–	–	–	–	–	–	–	–	–	–
CCCNC(=S)SCN1C(=O)CCC(N2C(=O)c3ccccc3C2=O)C1=O (stereo not drawn)	75.5%	88.6%	10.6%	–	–	–	–	–	–	–	–	–	–	–	–	–	–	–
O=C1CCC(N2C(=O)c3ccccc3C2=O)C(=O)N1CSC(=S)N(CCO)CCO (stereo not drawn)	30.6%	87.8%	20.6%	–	–	–	–	–	–	–	–	–	–	–	–	–	–	–
CSCN1C(=O)CCC(N2C(=O)c3ccccc3C2=O)C1=O (stereo not drawn)	71.5%	82.8%	62.5%	0.004	289.6 nmol	Non-toxic	49%	139.8 U	45%	0.002	90.6%	6.7 kU	Non-toxic	–	–	–	–	–
O=C1CCC(N2C(=O)c3ccccc3C2=O)C(=O)N1CSC(=S)NCCc1ccccc1 (stereo not drawn)	47.3%	52%	45%	–	–	–	–	–	–	–	–	–	–	–	–	–	–	–
O=C1CCC(N2C(=O)c3ccccc3C2=O)C(=O)N1CSC(=S)NCCN1CCNCC1 (stereo not drawn)	60.6%	68.8%	45.5%	–	–	–	–	–	–	–	–	–	–	–	–	–	–	–
O=C1CCC(N2C(=O)c3ccccc3C2=O)C(=O)N1CSC(=S)NCCN1CCOCC1 (stereo not drawn)	75.7%	94.7%	20.6%	–	–	–	–	–	–	–	–	–	–	–	–	–	–	–
CNC(=S)SCN1C(=O)CCC(N2C(=O)c3ccccc3C2=O)C1=O (stereo not drawn)	80%	85.7%	76.5%	–	–	–	–	–	–	–	–	–	–	–	–	–	–	–
CCN(CC)C(=S)SCN1C(=O)CCC(N2C(=O)c3ccccc3C2=O)C1=O (stereo not drawn)	20.7%	90.6%	10.2%	–	–	–	–	–	–	–	–	–	–	–	–	–	–	–
O=C1CCC(N2C(=O)c3ccccc3C2=O)C(=O)N1CSC(=S)NN1CCOCC1 (stereo not drawn)	70.6%	91.3%	30.5%	–	–	–	–	–	–	–	–	–	–	–	–	–	–	–
CN1CCN(NC(=S)SCN2C(=O)CCC(N3C(=O)c4ccccc4C3=O)C2=O)CC1 (stereo not drawn)	80.7%	100%	80.4%	0.002	248.4 nmol	Non-toxic	61%	162.2 U	60%	0.005	98.9%	8.2 kU	–	Active	–	–	–	–
O=C1CCC(N2C(=O)c3ccccc3C2=O)C(=O)N1CSC(=S)N1CCOCC1 (stereo not drawn)	80.5%	89.7%	80%	–	–	–	–	–	–	–	–	–	–	–	–	–	–	–
O=C1CCC(N2C(=O)c3ccccc3C2=O)C(=O)N1CSC(=S)NC1CCCCC1 (stereo not drawn)	60.8%	95.2%	20.6%	0.005	257.8 nmol	Non-toxic	41%	128.6 U	44%	0.002	92.7%	6.4 kU	–	Active	–	–	–	–
O=C1CCC(N2C(=O)c3ccccc3C2=O)C(=O)N1CSC(=S)NCCN1CCCCC1 (stereo not drawn)	80.8%	100%	80.5%	0.004	247.6 nmol	Non-toxic	100%	145.8 U	55%	0.004	99.6%	7.2 kU	–	–	Active	–	–	–
O=C1CCC(N2C(=O)c3ccccc3C2=O)C(=O)N1CSC(=S)NNc1ccccc1 (stereo not drawn)	81.6%	92%	80%	–	–	–	–	–	–	–	–	–	–	–	–	–	–	–
O=C1CCC(N2C(=O)c3ccccc3C2=O)C(=O)N1CSC(=S)N1CCCCC1 (stereo not drawn)	80.4%	95.3%	10.3%	0.004	276.2 nmol	Non-toxic	50%	152.4 U	120%	0.002	95.9%	7.2 kU	–	Active	–	–	–	–
O=C1CCC(N2C(=O)c3ccccc3C2=O)C(=O)N1 (racemic) [THALIDOMIDE]	20.5%	56.4%	20.5%	0.006	330.2 nmol	–	44%	108.4 U	66%	0.003	80.6%	5.8 kU	–	Active	–	7.4%	Active	8%
